Measured values published in ChEMBL document CHEMBL4680226, “Design, synthesis, and evaluation of N-phenyl-4-(2-phenylsulfonamido)-benzamides as microtubule-targeting agents in drug-resistant cancer cells, displaying HDAC inhibitory response” (Eur J Med Chem, 2020).
Active and inactive are the calls of the source. No cut-off for these calls is given here.

How the values were obtained:
KB-VIN [1] = experiment: Induction of apoptosis in human KB-VIN cells assessed as increase in cleaved PARP expression by Western blot analysis; type: functional, cell-based
Method in brief: (§1)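 Resistant KB cells attached overnight, then drug-treated at the stated concentrations and times (24 h or 48 h). Lysates were immunoblotted for cleaved PARP, caspase-3, -8 and -9, and γH2AX, with anti-mouse or anti-rabbit IgG secondaries.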

Histone deacetylase 2 = Histone deacetylase 2 (Homo sapiens, UniProt Q92769); experiment: Inhibition of recombinant human C-terminal GST-tagged HDAC2 (1 to 488 residues) expressed in baculovirus infected insect cells using RHKKAc-AMC as substrate measured after 60 mins by fluorescence assay
Chain of Histone deacetylase 2 (Q92769 whole entry, the tested form may be a part): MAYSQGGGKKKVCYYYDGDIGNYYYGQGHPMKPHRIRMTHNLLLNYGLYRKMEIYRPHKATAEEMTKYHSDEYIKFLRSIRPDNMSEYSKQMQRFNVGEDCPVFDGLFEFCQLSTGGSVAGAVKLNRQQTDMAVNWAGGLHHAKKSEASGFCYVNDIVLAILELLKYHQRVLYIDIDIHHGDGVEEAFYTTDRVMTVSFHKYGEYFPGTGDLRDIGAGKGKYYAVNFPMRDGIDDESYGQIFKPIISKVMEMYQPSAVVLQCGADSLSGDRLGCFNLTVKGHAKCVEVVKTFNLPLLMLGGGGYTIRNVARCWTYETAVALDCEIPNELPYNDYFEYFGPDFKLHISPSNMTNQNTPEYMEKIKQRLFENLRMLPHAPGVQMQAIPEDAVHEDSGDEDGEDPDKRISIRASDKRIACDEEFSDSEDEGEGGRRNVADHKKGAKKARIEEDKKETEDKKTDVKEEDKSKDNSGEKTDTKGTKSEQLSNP

Tubulin (Homo sapiens) [2] = biological target: T1, Tubulin (Homo sapiens) (UniProt P68371+Q9H4B7+P0DPH7+P68366+Q13509+Q71U36+P04350+Q3ZCM7+P07437+P68363+Q9BQE3+Q6PEY2+Q13885+Q9BVA1+Q9BUF5); experiment: Induction of microtubule disruption in human KB7D cells assessed as polymerized fraction at 0.01 uM measured after 16 hrs by SDS-PAGE analysis (reference value: 26.4 to 29%); type: cell-based
Method in brief: (§2)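 KB-Vin or KB-7D cells treated 16 h, then lysed 5 min at 37 °C in the dark in hypotonic buffer (1% NP-40, 1 mmol/L MgCl2, 2 mmol/L EGTA, 50 mmol/L Tris-HCl pH 6.8, protease inhibitors). Spun 13000 rpm, 10 min, room temperature. Soluble supernatant and resuspended polymerized pellet run on SDS-PAGE.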

KB7D [3] = experiment: Induction of apoptosis in human KB7D cells assessed as increase in cleaved caspase-9 expression by Western blot analysis; type: functional, cell-based
Method in brief: (§3)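 KB-7D cells in RPMI 1640 with 5% FBS and 1% penicillin-streptomycin at 37 °C, 5% CO2, attached overnight. Treated with indicated concentrations for 24 or 48 h, lysed, and immunoblotted for cleaved caspases.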

KB7D [4] = experiment: Induction of apoptosis in human KB7D cells assessed as increase in cleaved caspase-9 expression at 0.01 to 0.1 uM measured after 48 hrs by Western blot analysis; type: functional, cell-based; conditions: dose 0.01-0.1 µM; method in brief: as §3
KB-VIN [5] = experiment: Induction of apoptosis in human KB-VIN cells assessed as increase in cleaved caspase-9 expression by Western blot analysis; type: functional, cell-based; method in brief: as §1
KB-VIN [6] = experiment: Cell cycle arrest in human KB-VIN cells assessed as increase in accumulation at sub-G1 phase at 0.05 uM measured after 48 hrs by propidium iodide staining based flow cytometry; type: functional
Method in brief: (§4)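 Cells seeded at 2.5×10^5 per well and exposed to DMSO or compound for the stated times. They were washed in PBS and fixed overnight in ice-cold 70% ethanol at −20 °C. Staining used propidium iodide 80 µg/mL with 0.1% Triton X-100 and RNase A 100 µg/mL in PBS. DNA content was read by FACScan flow cytometry.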

KB7D [7] = experiment: Induction of apoptosis in human KB7D cells assessed as increase in cleaved caspase-3 expression by Western blot analysis; type: functional, cell-based; method in brief: as §1
KB-VIN [8] = experiment: Induction of apoptosis in human KB-VIN cells assessed as increase in cleaved caspase-9 expression at 0.1 to 0.5 uM measured after 24 hrs by Western blot analysis; type: functional, cell-based; conditions: dose 0.1-0.5 µM; method in brief: as §1
Tubulin (Homo sapiens) [9] = biological target: T1, Tubulin (Homo sapiens); experiment: Induction of microtubule disruption in human KB7D cells assessed as polymerized fraction at 0.1 uM measured after 16 hrs by SDS-PAGE analysis (reference value: 26.4 to 29%); type: cell-based; method in brief: as §2
KB-VIN [10] = experiment: Cell cycle arrest in human KB-VIN cells assessed as increase in accumulation at sub-G1 phase at 0.5 uM measured after 24 hrs by propidium iodide staining based flow cytometry; type: functional; method in brief: as §4
Tubulin (Homo sapiens) [11] = biological target: T1, Tubulin (Homo sapiens); experiment: Induction of microtubule disruption in human KB-VIN cells at 0.05 uM measured after 24 hrs by DAPI staining based deconvolution fluorescence microscopic analysis; type: cell-based
Method in brief: (§5)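 Cells on glass coverslips treated 24 h, fixed in 4% paraformaldehyde for 15 min, and permeabilized with 0.5% Triton X-100. Blocked in PBS/2% BSA, stained with anti-beta-tubulin (1:250) and Alexa 488 anti-mouse (1:250), and mounted with DAPI. Imaged by wide-field deconvolution microscopy.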

KB7D [12] = experiment: Induction of apoptosis in human KB7D cells assessed as increase in cleaved caspase-8 expression by Western blot analysis; type: functional, cell-based; method in brief: as §3
KB7D [13] = experiment: Induction of apoptosis in human KB7D cells assessed as increase in cleaved caspase-3 expression at 0.01 to 0.1 uM measured after 48 hrs by Western blot analysis; type: functional, cell-based; conditions: dose 0.01-0.1 µM; method in brief: as §1
KB-VIN [14] = experiment: Induction of apoptosis in human KB-VIN cells assessed as increase in cleaved caspase-3 expression at 0.05 uM measured after 48 hrs by Western blot analysis; type: functional, cell-based; method in brief: as §1
KB-VIN [15] = experiment: Induction of apoptosis in human KB-VIN cells assessed as increase in cleaved caspase-8 expression at 0.05 uM measured after 48 hrs by Western blot analysis; type: functional, cell-based; method in brief: as §1
KB-VIN [16] = experiment: Induction of apoptosis in human KB-VIN cells assessed as increase in activated gammaH2AX expression at 0.1 to 0.5 uM measured after 24 hrs by Western blot analysis; type: functional, cell-based; conditions: dose 0.1-0.5 µM; method in brief: as §1
KB-VIN [17] = experiment: Induction of apoptosis in human KB-VIN cells assessed as increase in cleaved caspase-8 expression by Western blot analysis; type: functional, cell-based; method in brief: as §1
KB-VIN [18] = experiment: Induction of apoptosis in human KB-VIN cells assessed as increase in cleaved caspase-9 expression at 0.05 uM measured after 48 hrs by Western blot analysis; type: functional, cell-based; method in brief: as §1
Tubulin (Homo sapiens) [19] = biological target: T1, Tubulin (Homo sapiens); experiment: Induction of microtubule disruption in human KB-VIN cells assessed as polymerized fraction at 1 uM measured after 16 hrs by SDS-PAGE analysis (reference value: 23.1 to 25.5%); type: cell-based; method in brief: as §2
Histone deacetylase 1 = Histone deacetylase 1 (Homo sapiens, UniProt Q13547); experiment: Inhibition of recombinant human full-length C-terminal FLAG-His tagged HDAC1 (1 to 482 residues) expressed in Sf21 insect cells using RHK-K(Ac)-AMC as substrate measured after 60 mins by fluorescence assay
Chain of Histone deacetylase 1 (Q13547 whole entry, the tested form may be a part): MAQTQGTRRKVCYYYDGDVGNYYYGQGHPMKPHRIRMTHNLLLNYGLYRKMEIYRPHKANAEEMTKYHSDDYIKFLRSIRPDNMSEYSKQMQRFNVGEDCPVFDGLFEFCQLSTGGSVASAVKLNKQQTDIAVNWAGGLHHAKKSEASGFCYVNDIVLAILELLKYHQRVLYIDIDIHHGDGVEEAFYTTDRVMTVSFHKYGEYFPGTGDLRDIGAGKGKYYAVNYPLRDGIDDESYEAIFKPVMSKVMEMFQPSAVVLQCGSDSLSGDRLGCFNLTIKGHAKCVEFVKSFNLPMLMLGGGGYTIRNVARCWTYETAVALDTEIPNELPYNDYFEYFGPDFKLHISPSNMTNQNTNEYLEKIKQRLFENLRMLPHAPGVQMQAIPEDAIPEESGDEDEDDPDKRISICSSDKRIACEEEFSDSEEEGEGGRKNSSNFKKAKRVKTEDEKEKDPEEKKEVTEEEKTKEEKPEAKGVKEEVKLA

[20] = Antiproliferative activity against human KB7D cells incubated for 48 hrs by SRB assay; type: functional
Method in brief: (§6)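 KB parental and resistant sublines kept in RPMI 1640 with 5% FBS at 37 °C, 5% CO2. Cells plated, left overnight, then given graded compound concentrations for 48 h. A time-zero plate was fixed with 10% TCA at dosing. Cells were stained with 0.4% SRB in 1% acetic acid, unbound dye washed off, bound dye dissolved in 10 mM Tris base, and absorbance read at 515 nm.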

[21] = Antiproliferative activity against human KB-VIN cells incubated for 48 hrs by SRB assay; type: functional; conditions: KBVIN; method in brief: as §6
Tubulin (Homo sapiens) [22] = biological target: T1, Tubulin (Homo sapiens); experiment: Induction of microtubule disruption in human KB7D cells at 0.05 uM measured after 24 hrs by DAPI staining based deconvolution fluorescence microscopic analysis; type: cell-based; method in brief: as §5
KB7D [23] = experiment: Induction of apoptosis in human KB7D cells assessed as increase in cleaved caspase-8 expression at 0.01 to 0.1 uM measured after 48 hrs by Western blot analysis; type: functional, cell-based; conditions: dose 0.01-0.1 µM; method in brief: as §1
KB-VIN [24] = experiment: Induction of apoptosis in human KB-VIN cells assessed as increase in activated gammaH2AX expression at 0.05 uM measured after 48 hrs by Western blot analysis; type: functional, cell-based; method in brief: as §1
KB-VIN [25] = experiment: Induction of apoptosis in human KB-VIN cells assessed as increase in activated gammaH2AX expression by Western blot analysis; type: functional, cell-based; method in brief: as §1
Tubulin (Homo sapiens) [26] = biological target: T1, Tubulin (Homo sapiens); experiment: Induction of microtubule disruption in human KB7D cells assessed as polymerized fraction at 1 uM measured after 16 hrs by SDS-PAGE analysis (reference value: 26.4 to 29%); type: cell-based; method in brief: as §2

IC50 (Histone deacetylase 2): 1470 nM
Activity (Tubulin (Homo sapiens) [2]): 14.4%
Activity (Tubulin (Homo sapiens) [9]): 13.3%
Activity (Tubulin (Homo sapiens) [11]): Active
Activity (Tubulin (Homo sapiens) [19]): 17.8%
IC50 (Histone deacetylase 1): 1070 nM
Activity (Tubulin (Homo sapiens) [22]): Active
Activity (Tubulin (Homo sapiens) [26]): 16%
SMILES: COc1ccc(S(=O)(=O)Nc2ccccc2NCc2ccc(C(=O)Nc3ccccc3N)cc2)cc1
Activity (KB-VIN [1]): Dose-dependent effect
Activity (KB7D [3]): Dose-dependent effect
Activity (KB7D [4]): Active
Activity (KB-VIN [5]): Dose-dependent effect
Activity (KB-VIN [6]): Active
Activity (KB7D [7]): Dose-dependent effect
Activity (KB-VIN [8]): Active
Activity (KB-VIN [10]): Active
Activity (KB7D [12]): Dose-dependent effect
Activity (KB7D [13]): Active
Activity (KB-VIN [14]): Active
Activity (KB-VIN [15]): Active
Activity (KB-VIN [16]): Active
Activity (KB-VIN [17]): Dose-dependent effect
Activity (KB-VIN [18]): Active
GI50 [20]: 12 nM
GI50 [21]: 22 nM
Activity (KB7D [23]): Active
Activity (KB-VIN [24]): Active
Activity (KB-VIN [25]): Dose-dependent effect
